Measurements published in ChEMBL document CHEMBL4028855, “New Mandelalides Expand a Macrolide Series of Mitochondrial Inhibitors” (J Med Chem, 2017).
Activity calls are given as the source filed them. The calls are words filed in the database; no cut-off is given here.

How the values were obtained:
NCI-H460 [1] = assay: Cytotoxicity against human NCI-H460 cells assessed as reduction in cell viability measured after 48 hrs by MTT assay; format: functional, cell-based; conditions: NCI-H460, 48 h
How it was run: (§1)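 Cells grown at 37 °C, 5% CO2 and seeded 16−18 h before treatment. Exposed to increasing concentrations or vehicle (0.1% DMSO) for 48 h. Viability read by MTT, with vehicle-treated cells set as 100%. Mean ± SE, n = 3 wells, at least three independent comparisons. EC50 obtained by nonlinear regression fit to a logistic equation.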

HeLa [2] = assay: Cytotoxicity against human HeLa cells assessed as reduction in cell viability measured after 48 hrs by MTT assay
HeLa [3] = assay: Cytotoxicity against human HeLa cells assessed as reduction in cell viability up to 1000 nM measured after 48 hrs by MTT assay; format: functional, cell-based; how it was run: as §1
Homo sapiens [4] = organism: Homo sapiens; assay: Inhibition of mitochondrial ATP synthase activity in human NCI-H292 cells assessed as decrease in oxygen consumption rate at 1 uM at 135 mins after FCCP treatment at 87 mins by real-time metabolic flux analysis; format: cell-based
Homo sapiens [5] = organism: Homo sapiens; assay: Inhibition of mitochondrial ATP synthase activity in human NCI-H292 cells assessed as decrease in basal oxygen consumption rate at 1 uM at 32 mins followed by addition of FCCP at 87 mins and rotenon /Antimycin A at 135 mins by real-time metabolic flux analysis; format: cell-based
Homo sapiens [6] = organism: Homo sapiens; assay: Inhibition of mitochondrial ATP synthase activity in human NCI-H292 cells assessed as decrease in oxygen consumption rate at 1 uM at 87 mins followed by addition of rotenon /Antimycin A at 135 mins measured by real-time metabolic flux analysis; format: cell-based
Homo sapiens [7] = organism: Homo sapiens; assay: Inhibition of mitochondrial ATP synthase activity in human NCI-H292 cells assessed as decrease in oxygen consumption rate at 1 uM at 32 mins followed by addition of 1 uM FCCP at 87 mins and 0.5 uM rotenon /Antimycin A at 135 mins measured by real-time metabolic flux analysis; format: cell-based
HeLa [8] = assay: Cytotoxicity against human HeLa cells at 6000 cells per well assessed as cell viability at 100 to 1000 nM after 48 hrs by MTT assay relative to control; format: functional
[9] = (§2) Inhibition of bovine heart mitochondrial ATP synthase activity assessed as decrease in ATP-dependent NADH oxidation measured every 30 secs for 30 mins by colorimetric assay relative to control; set-up: species or system Bos taurus
Bos taurus [10] = organism: Bos taurus; assay: as §2
HeLa [11] = assay: Cytotoxicity against human HeLa cells at 10000 cells per well assessed as cell viability at 100 to 1000 nM after 48 hrs by MTT assay relative to control; format: functional
HeLa [12] = assay: Cytotoxicity against human HeLa cells at 2000 cells per well assessed as decrease in cell viability at 100 to 1000 nM after 48 hrs by MTT assay relative to control; format: functional
NCI-H460 [13] = assay: Cytotoxicity against human NCI-H460 cells assessed as reduction in cell viability measured after 72 hrs by MTT assay; conditions: NCI-H460, 72 h
HEK-293T = assay: Cytotoxicity against HEK293T cells assessed as decrease in cell viability measured after 48 hrs by MTT assay; format: cell-based; conditions: human; how it was run: as §1
HeLa [14] = assay: Induction of apoptosis in human HeLa cells assessed as caspase-3/7 activation at 1 to 300 nM incubated for 24 hrs measured by luminescence-based Caspase-Glo assay
[15] = Safety index, ratio of compound EC50 to Oligomycin A EC50 for cytotoxicity against HEK293T cells; format: cell-based, HEK-293T; conditions: human, read-out: Ratio EC50
How it was run: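 HEK 293T cells were grown in DMEM with 10% FBS, 2 mM L-glutamine and 1% penicillin/streptomycin at 37 °C and 5% CO2. They were seeded at two starting densities 16−18 h before treatment with increasing concentrations of test compound or oligomycin A (final DMSO ≤0.1%). Viability was read by MTT relative to vehicle (100%), with EC50s fit by nonlinear logistic regression and compared as a ratio.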

HeLa [16] = assay: Cytotoxicity against human HeLa cells assessed as reduction in cell viability at 0.03 to 300 nM after 72 hrs in presence of 2-deoyxglucose by MTT assay; format: functional, cell-based
HeLa [17] = assay: Cytotoxicity against human HeLa cells at 10000 cells per well assessed as decrease in cell viability up to 1 uM after 48 hrs by MTT assay; format: functional, cell-based
HeLa [18] = assay: Cytotoxicity against human HeLa cells at 6000 cells per well assessed as decrease in cell viability up to 1 uM after 48 hrs by MTT assay; format: functional, cell-based
HeLa [19] = assay: Cytotoxicity against human HeLa cells at 2000 cells per well assessed as decrease in cell viability at 0.25 to 1 uM after 48 hrs by MTT assay relative to control; format: functional
HeLa [20] = assay: Cytotoxicity against human HeLa cells assessed as reduction in cell viability at […] after 72 hrs by MTT assay; format: functional, cell-based
Bos taurus [21] = organism: Bos taurus; assay: Inhibition of bovine heart mitochondrial ATP synthase activity assessed as decrease in ATP-dependent NADH oxidation at 12.5 uM measured every 30 secs for 30 mins by colorimetric assay relative to control
Bos taurus [22] = organism: Bos taurus; assay: Inhibition of bovine heart mitochondrial ATP synthase activity assessed as decrease in ATP-dependent NADH oxidation at 1 uM measured every 30 secs for 30 mins by colorimetric assay relative to control

## CCCC(=O)O[C@H]1[C@@H](OC)[C@H](O[C@@H]2C[C@@H]3C[C@H](OC(C)=O)[C@@]4(O)C[C@H](C[C@H](OC(C)=O)[C@@H]5C[C@H](C)[C@H](C/C=C\C=C\[C@H](C)C[C@H](C2)O3)O5)OC4=O)O[C@@H](C)[C@H]1OC(=O)CCC
NCI-H460 [1]
  EC50: 2400 nM
HeLa [2]
  EC50: > 3000 nM

## CCCC(=O)O[C@H]1[C@@H](OC)[C@H](O[C@@H]2C[C@@H]3C[C@H](OC(=O)CCC)[C@@]4(O)C[C@H](C[C@H](OC(C)=O)[C@@H]5C[C@H](C)[C@H](C/C=C\C=C\[C@H](C)C[C@H](C2)O3)O5)OC4=O)O[C@@H](C)[C@H]1OC(=O)CCC
NCI-H460 [1]
  EC50: 790 nM
HeLa [2]
  EC50: > 3000 nM

## COC(=O)/C=C/C[C@H]1C[C@@H](O[C@@H]2O[C@@H](C)[C@H](O)[C@@H](O)[C@H]2OC)C[C@@H](C[C@@H](C)/C=C/C=C\C[C@@H]2O[C@H]([C@@H](O)C[C@H](O)CO)C[C@@H]2C)O1
HeLa [3]
  Activity: inactive

## CCCC(=O)O[C@H]1[C@@H](OC)[C@H](O[C@@H]2C[C@@H]3C[C@H](OC(=O)CCC)[C@]4(O)C(=O)O[C@@H](C[C@H](O)[C@@H]5C[C@H](C)[C@H](C/C=C\C=C\[C@H](C)C[C@H](C2)O3)O5)[C@H]4O)O[C@@H](C)[C@H]1OC(=O)CCC
NCI-H460 [1]
  EC50: > 3000 nM
HeLa [2]
  EC50: > 3000 nM

## CCCC(=O)O[C@H]1C[C@H]2C[C@@H](O[C@@H]3O[C@@H](C)[C@@H](O)[C@@H](O)[C@H]3OC)C[C@@H](C[C@@H](C)/C=C/C=C\C[C@@H]3O[C@@H](C[C@@H]3C)[C@@H](O)C[C@H]3C[C@@]1(O)C(=O)O3)O2
NCI-H460 [1]
  EC50: 44 nM
Homo sapiens [4]
  inhibition: Active
Homo sapiens [5]
  inhibition: Active
Homo sapiens [6]
  inhibition: Active
Homo sapiens [7]
  inhibition: Active
HeLa [2]
  EC50: 16 nM

## CCCC(=O)O[C@H]1[C@@H](OC)[C@H](O[C@@H]2C[C@@H]3C[C@H](O)[C@]4(O)C(=O)O[C@@H](C[C@H](O)[C@@H]5C[C@H](C)[C@H](C/C=C\C=C\[C@H](C)C[C@H](C2)O3)O5)[C@H]4O)O[C@@H](C)[C@H]1OC(=O)CCC
NCI-H460 [1]
  EC50: 2000 nM
HeLa [2]
  EC50: 1900 nM

## CCCC(=O)O[C@H]1[C@@H](OC)[C@H](O[C@@H]2C[C@@H]3C[C@H](OC(=O)CCC)[C@@]4(O)C[C@H](C[C@H](O)[C@@H]5C[C@H](C)[C@H](C/C=C\C=C\[C@H](C)C[C@H](C2)O3)O5)OC4=O)O[C@@H](C)[C@H]1OC(=O)CCC
NCI-H460 [1]
  EC50: 910 nM
HeLa [2]
  EC50: 2000 nM

## CCCC(=O)O[C@H]1C[C@H]2C[C@@H](O)C[C@@H](C[C@@H](C)/C=C/C=C\C[C@@H]3O[C@@H](C[C@@H]3C)[C@@H](O)C[C@@H]3OC(=O)[C@]1(O)[C@@H]3OC(=O)CCC)O2
NCI-H460 [1]
  EC50: 1700 nM
HeLa [2]
  EC50: 660 nM

## CCCCCC(=O)O[C@H]1C[C@H]2C[C@@H](O)C[C@@H](C[C@@H](C)/C=C/C=C\C[C@@H]3O[C@@H](C[C@@H]3C)[C@@H](O)C[C@@H]3OC(=O)[C@]1(O)[C@@H]3OC(=O)CCC)O2
NCI-H460 [1]
  EC50: 2600 nM
HeLa [2]
  EC50: 330 nM

## CCCC(=O)OC1C(=O)C(OC)C(O[C@@H]2C[C@@H]3C[C@H](OC(=O)CCC)[C@]4(O)C(=O)O[C@@H](C[C@H](O)[C@@H]5C[C@H](C)[C@H](C/C=C\C=C\[C@H](C)C[C@H](C2)O3)O5)[C@H]4O)OC1C (some centres undefined)
NCI-H460 [1]
  EC50: 270 nM
HeLa [2]
  EC50: 50 nM

## CCCCCCCC(=O)OC[C@@H]1C[C@H](O)[C@@H]2C[C@H](C)[C@H](C/C=C\C=C\[C@H](C)C[C@@H]3C[C@H](O[C@@H]4O[C@@H](C)[C@H](O)[C@@H](O)[C@H]4OC)C[C@H](C/C=C/C(=O)O1)O3)O2
NCI-H460 [1]
  EC50: 9.8 nM
HeLa [2]
  EC50: 2.8 nM

## CO[C@H]1[C@H](O[C@@H]2C[C@@H]3C/C=C/C(=O)O[C@H](CO)C[C@H](O)[C@@H]4C[C@H](C)[C@H](C/C=C\C=C\[C@H](C)C[C@H](C2)O3)O4)O[C@@H](C)[C@H](O)[C@H]1O
HeLa [8]
  Activity: 85%
[9]
  IC50: 2.2 nM
Bos taurus [10]
  inhibition: Dose-dependent effect
HeLa [11]
  Activity: 85%
HeLa [12]
  Activity: 25%
NCI-H460 [13]
  EC50: 11 nM
HEK-293T
  Activity: Dose-dependent effect
Homo sapiens [5]
  inhibition: Active
HeLa [14]
  Activity: Active
[15]
  selectivity ratio: 13 to 30
HeLa [16]
  Activity: Active
HeLa [2]
  EC50: 9.9 nM

## OC[C@H]1OC(O)C[C@@H](O)[C@@H]1O (some centres undefined)
HeLa [17]
  Activity: inactive
HeLa [18]
  Activity: inactive
HeLa [19]
  Activity: 50%
HeLa [20]
  Activity: Active

## CC[C@@H]1/C=C/C=C/C[C@H](C)[C@@H](O)[C@](C)(O)C(=O)[C@@H](C)[C@H](O)[C@@H](C)C(=O)[C@H](C)[C@@H](O)[C@H](C)/C=C/C(=O)O[C@H]2[C@@H](C)[C@@H](CC1)O[C@@]1(CC[C@@H](C)[C@@H](C[C@H](C)O)O1)[C@@H]2C
Bos taurus [21]
  inhibition: Active
Homo sapiens [5]
  inhibition: Active
Homo sapiens [7]
  inhibition: Active

## COC[C@@H](C[C@H]1O[C@@](O)([C@H](O)[C@@H]2C[C@H](OC)[C@@H](O)CC/C=C(C)/C=C/[C@@H](O[C@@H]3O[C@@H](C)[C@H](OC)[C@@H](O)[C@@H]3O)[C@H](C)/C=C(C)/C=C(C)/C=C(\C)C(=O)O2)[C@H](C)[C@@H](O)[C@H]1C)O[C@H]1C[C@](C)(O)[C@@H](O[C@H]2C[C@@H](OC)[C@H](O)[C@@H](C)O2)[C@H](C)O1
Bos taurus [22]
  inhibition: Active

## CCCC(=O)O[C@H]1C[C@H]2C[C@@H](O)C[C@@H](C[C@@H](C)/C=C/C=C\C[C@@H]3O[C@@H](C[C@@H]3C)[C@@H](O)C[C@@H]3OC(=O)[C@]1(O)[C@@H]3O)O2
[9]
  IC50: 3400 nM
NCI-H460 [1]
  EC50: > 3000 nM
Homo sapiens [5]
  inhibition: inactive
HeLa [2]
  EC50: > 3000 nM
